Published values gathered from unrelated publications.
Compare with care: the assays were run in different laboratories.
Cell line: HEK293
Observed: cell growth or viability

Structure (SMILES)	technique	time	IC50
C[C@@H](O)C(=O)CCCCC[C@@H]1NC(=O)[C@H]2CCCN2C(=O)[C@H](Cc2ccccc2)NC(=O)C(C)(C)NC1=O	XTT		0.04 µM
CCCc1ccc(OCCCCCN2CCCCCC2)cc1		48 h	33.3 µM
CCCCCCCCc1c(C)[nH]c(C)c(C#N)c1=O			> 10 µM
CC(=O)SCc1cc(=O)oc2ccc(O)cc12	MTT	36 h	> 20 µM
O=C(c1cc(-c2cccs2)[nH]n1)N1CCN(S(=O)(=O)c2ccc(Cl)s2)CC1			> 10 µM
O=c1cc(CCl)c2cc(O)ccc2o1	MTT	36 h	> 20 µM
C[C@@H](O)C(=O)CCCCCCC(=O)Nc1ccccc1	XTT		35.6 µM
COc1cccc2c1C(=O)c1c(O)c3c(c(O)c1C2=O)C[C@@](O)(C(=O)CO)C[C@@H]3O[C@H]1C[C@H](N)[C@H](O)[C@H](C)O1	MTT	24 h	> 40 µM
c1ccc2c(OCCCCCCN3CCCCCC3)cccc2c1		48 h	11.8 µM
Cc1nc2ccccc2c(O)c1-c1ccc(Cl)cc1			> 10 µM
CC(=O)Oc1ccc2oc(=O)cc(CSC(C)=O)c2c1	MTT	36 h	> 20 µM
CC(=O)O[C@H](C)C(=O)CCCCC[C@@H]1NC(=O)[C@H]2CCCN2C(=O)[C@H](Cc2ccccc2)NC(=O)C(C)(C)NC1=O	XTT		0.006 µM
Cc1[nH]c(C)c(-c2ccc(C(=O)c3ccc(Cl)cc3)cc2)c(=O)c1Br			> 10 µM
Cc1c(C)c2c(O)cc(O)cc2oc1=O	MTT	36 h	> 20 µM
